Test results as given in ChEMBL document CHEMBL1134641, “Progress toward the development of a safe and effective agent for treating reentrant cardiac arrhythmias: synthesis and evaluation of ibutilide analogues with enhanced metabolic stability and diminished proarrhythmic potential” (2001).
“And” between values parts separate entries of the source, which are not always exact repeats. Equal values may be shown once.

How the values were obtained:
Canis familiaris [1] = test: Atrial effective refractory period (AERP) measured in canine just after inducing atrial flutter (AFL) termination by the compound at a dose of 0.6 umol/kg; format: functional, Canis lupus familiaris, Heart
Canis familiaris [2] = test: Atrial effective refractory period (AERP) measured in canine just after inducing atrial flutter (AFL) termination by the compound at a dose of 12.0 uM/kg; format: functional, Canis lupus familiaris, Heart
Canis familiaris [3] = test: Atrial effective refractory period (AERP) measured in canine just after inducing atrial flutter (AFL) termination by the compound at a dose of 2.4 uM/kg; format: functional, Canis lupus familiaris, Heart
Canis familiaris [4] = test: Atrial effective refractory period (AERP) measured in canine just after inducing atrial flutter (AFL) termination by the compound at a dose of 7.2 uM/kg; format: functional, Canis lupus familiaris, Heart
Canis familiaris [5] = test: QT interval measured in canine 24-h Infarction model at a single intravenous dose of 2.4 uM/kg; format: functional, Canis lupus familiaris
In short: (§1)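 Dogs 24 h after two-stage LAD ligation. Compound in saline given iv in sequential doses (cumulative 0.24, 0.72, 2.4 µmol/kg); saline controls then given a single 2.4 µmol/kg iv dose. HR, IVR, BP, QT, spontaneous arrhythmias/min, ERPs and MAPD90 measured at baseline and 15 min after each dose. Means ± SEM, paired t-test, p≤0.05.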

Canis familiaris [6] = test: QT interval measured in canine just after inducing atrial flutter (AFL) termination by the compound at a dose of 12.0 uM/kg; format: functional, Canis lupus familiaris, Heart
In short: (§2)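 Conscious, sling-restrained dogs with chronically implanted electrodes, studied after 2 weeks of recovery. Sustained AFL (>5 min) induced. Compound in saline given iv every 5 min to cumulative 0.024-12.0 µmol/kg. At AFL termination, HR, QT (paced cycle length 300 ms), AERP and VERP measured. Measurements then taken 3 min after each further dose. Significance p≤0.05 vs baseline.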

Canis familiaris [7] = test: QT interval measured in canine just after inducing atrial flutter (AFL) termination by the compound at a dose of 9.6 uM/kg; format: functional, Canis lupus familiaris, Heart; in short: as §2
Canis familiaris [8] = species on record: Canis familiaris; test: Atrial effective refractory period (AERP) measured in canine just after inducing atrial flutter (AFL) termination by the compound; format: functional, Canis lupus familiaris, Heart
Canis familiaris [9] = test: Atrial effective refractory period (AERP) measured in canine just after inducing atrial flutter (AFL) termination by the compound at a dose of 0.24 umol/kg; format: functional, Canis lupus familiaris, Heart
Canis familiaris [10] = test: Heart Rate measured in canine just after inducing atrial flutter (AFL) termination by the compound at a dose of 7.2 uM/kg; format: functional, Canis lupus familiaris
Canis familiaris [11] = test: Heart Rate measured in canine just after inducing atrial flutter (AFL) termination by the compound at a dose of 9.6 uM/kg; format: functional, Canis lupus familiaris
Canis familiaris [12] = test: Heart rate measured in canine 24-h Infarction model at a single intravenous dose of 2.4 uM/kg; format: functional, Canis lupus familiaris
In short: (§3)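 Male mongrel dogs (16-22 kg) with LAD permanently ligated in two stages; studied 24 h later. […] given IV in sequential doses to cumulative 0.24, 0.72, 2.4 µmol/kg. Saline controls (n=8) received vehicle, then a single IV 2.4 µmol/kg dose at the end. Measurements taken at baseline and 15 min after each dose. Means ± SEM, paired t-test, p ≤ 0.05.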

Canis familiaris [13] = test: Heart rate measured in canine 24-h Infarction model at an cumulative intravenous dose of 0.72 uM/kg; format: functional, Canis lupus familiaris; in short: as §3
Canis familiaris [14] = test: Atrial MAPD90 measured in canine 24-h Infarction model at an cumulative intravenous dose of 0.24 uM/kg; format: functional, Canis lupus familiaris, Cardiac atrium; in short: as §3
Canis familiaris [15] = test: Atrial MAPD90 measured in canine 24-h Infarction model at an cumulative intravenous dose of 0.72 uM/kg; format: functional, Canis lupus familiaris, Cardiac atrium; in short: as §3
Canis familiaris [16] = test: Number of canine in which sustained ventricular tachycardia (SVT) was observed in PES-induced arrhythmias at an cumulative intravenous dose of 2.4 uM/kg; format: functional, Canis lupus familiaris, Cardiac ventricle
In short: (§4)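 Male mongrel dogs (16-22 kg) with LAD ligated in two stages, studied 24 h later. Programmed electrical stimulation at baseline and 15 min after each iv dose in saline (cumulative 0.24, 0.72, 2.4 µmol/kg). Saline controls then received a single 2.4 µmol/kg iv dose. Responses scored as NI (≤15 beats), NSVT (>15 beats, ends within 30 s), SVT (>30 s, needing pacing or cardioversion) or VF. A positive response was repeated.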

Canis familiaris [17] = test: Number of canine in which sustained ventricular tachycardia (SVT) was observed in PES-induced arrhythmias at an single intravenous dose of 2.4 uM/kg; format: functional, Canis lupus familiaris, Cardiac ventricle; in short: as §4
Canis familiaris [18] = test: Number of canine in which ventricular fibrillation (VF) was observed in PES-induced arrhythmias at an cumulative intravenous dose of 0.72 uM/kg; format: functional, Canis lupus familiaris, Cardiac ventricle; in short: as §4
Canis familiaris [19] = test: Number of canine in which ventricular fibrillation (VF) was observed in PES-induced arrhythmias at an cumulative intravenous dose of 2.4 uM/kg; format: functional, Canis lupus familiaris, Cardiac ventricle; in short: as §4
Canis familiaris [20] = test: Idioventricular heart rate (IVR) measured in canine 24-h Infarction model at an cumulative intravenous dose of 2.4 uM/kg; format: functional, Canis lupus familiaris; in short: as §3
Canis familiaris [21] = test: Spontaneous arrhythmias measured in canine 24-h Infarction model at a single intravenous dose of 2.4 uM/kg; format: functional, Canis lupus familiaris; in short: as §1
Canis familiaris [22] = test: Spontaneous arrhythmias measured in canine 24-h Infarction model at an cumulative intravenous dose of 0.72 uM/kg; format: functional, Canis lupus familiaris; in short: as §1
Canis familiaris [23] = test: Number of canine in which arrhythmias could not be induced at an cumulative intravenous dose of 2.4 uM/kg; format: functional, Canis lupus familiaris; in short: as §4
Canis familiaris [24] = test: Heart Rate measured in canine just after inducing atrial flutter (AFL) termination by the compound at a dose of 0.6 umol/kg; format: functional, Canis lupus familiaris
Canis familiaris [25] = test: Heart Rate measured in canine just after inducing atrial flutter (AFL) termination by the compound at a dose of 12.0 uM/kg; format: functional, Canis lupus familiaris
Canis familiaris [26] = test: Ventricular effective refractory (VEPR) period measured in canine 24-h Infarction model at an cumulative intravenous dose of 2.4 uM/kg; format: functional, Canis lupus familiaris, Heart
In short: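 Male mongrel dogs (16-22 kg) with LAD permanently ligated in two stages, studied 24 h after ligation. Compound given in saline (6.0 µmol/mL) as sequential intravenous doses to reach cumulative 0.24, 0.72 and 2.4 µmol/kg. VERP and other measurements taken at baseline and 15 min after each dose. Saline-dosed dogs served as controls. Results are means ± SEM, paired t-test, p ≤ 0.05.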

Canis familiaris [27] = species on record: Canis familiaris; test: Ventricular effective refractory period ([…]) measured in canine just after inducing atrial flutter (AFL) termination by the compound; format: functional, Canis lupus familiaris, Heart
In short: (§5)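 Conscious dogs, loosely restrained in a sling, with exteriorized electrode leads, studied 2 weeks after instrumentation. AFL was induced and counted as sustained if it lasted 5 min. Compound in saline given intravenously every 5 min to cumulative 0.024-12.0 µmol/kg. VERP was measured at AFL termination and 3 min after each dose. Results are means ± SEM versus baseline, p ≤ 0.05.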

Canis familiaris [28] = test: Ventricular effective refractory period ([…]) measured in canine just after inducing atrial flutter (AFL) termination by the compound at a dose of 0.6 umol/kg; format: functional, Canis lupus familiaris, Heart; in short: as §5
Canis familiaris [29] = test: Ventricular effective refractory period ([…]) measured in canine just after inducing atrial flutter (AFL) termination by the compound at a dose of 12.0 uM/kg; format: functional, Canis lupus familiaris, Heart; in short: as §5
Canis familiaris [30] = test: Number of canine in which sustained ventricular tachycardia (SVT) was observed in PES-induced arrhythmias at an cumulative intravenous dose of 0.24 uM/kg; format: functional, Canis lupus familiaris, Cardiac ventricle; in short: as §4
Canis familiaris [31] = test: Ventricular MAPD90 measured in canine 24-h Infarction model at a single intravenous dose of 2.4 uM/kg; format: functional, Canis lupus familiaris, Heart; in short: as §1

## CCN(CCCCCC(C)(C)F)CCC[C@H](O)c1ccc(NS(C)(=O)=O)cc1.O=C(O)/C=C/C(=O)O
Canis familiaris [1]
  AERP: 153 ms
Canis familiaris [2]
  AERP: 164 ms
Canis familiaris [3]
  AERP: 166 ms
Canis familiaris [4]
  AERP: 162 ms
Canis familiaris [5]
  QT interval: 238 ms
Canis familiaris [6]
  QT interval: 200 ms
Canis familiaris [7]
  QT interval: 204 ms
Canis familiaris [8]
  AERP: 149 ms
Canis familiaris [9]
  AERP: 160 ms
Canis familiaris [10]
  HR: 127 beats min-1
Canis familiaris [11]
  HR: 114 beats min-1
Canis familiaris [12]
  HR: 127 beats min-1
Canis familiaris [13]
  HR: 146 beats min-1
Canis familiaris [14]
  Atrial MAPD90: 148 ms
Canis familiaris [15]
  Atrial MAPD90: 146 ms
Canis familiaris [16]
  No. of canine: 0
Canis familiaris [17]
  No. of canine: 1
Canis familiaris [18]
  No. of canine: 0
Canis familiaris [19]
  No. of canine: 0
Canis familiaris [20]
  IVR: 124 beats min-1
Canis familiaris [21]
  PVCs: 53 number min-1
Canis familiaris [22]
  PVCs: 68 number min-1 and 57 number min-1
Canis familiaris [23]
  No. of canine: 10
Canis familiaris [24]
  HR: 111 beats min-1
Canis familiaris [25]
  HR: 122 beats min-1
Canis familiaris [26]
  VERP: 185 ms
Canis familiaris [27]
  VERP: 138 ms
Canis familiaris [28]
  VERP: 141 ms
Canis familiaris [29]
  VERP: 137 ms
Canis familiaris [30]
  No. of canine: 1
Canis familiaris [31]
  Ventricular MAPD90: 201 ms
